17 molecules from ChEMBL document CHEMBL2311307, “Polymethoxyflavones as agents that prevent formation of cataract: nobiletin congeners show potent growth inhibitory effects in human lens epithelial cells” (Bioorg Med Chem Lett, 2013) can be followed below.

Structures are written as SMILES. Calls of active or inactive are those of the source. The calls are words filed in the database; no cut-off is given here. Bounds are passed on as bounds.

A short description of assay [1]: Growth inhibition of human SRA 01/04 cells at 32 uM after 4 days by Alamar blue assay. It is filed as functional. The note with it: 96 h, read-out: GI. The essentials: (§1)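 SRA01/04 human lens epithelial cells grown in DMEM with 20% heat-inactivated FBS plus penicillin/streptomycin/neomycin, 37 °C, 5% CO₂. Seeded at 3 × 10³ cells/well and treated in DMEM with varied flavonoid concentrations for up to 4 days. Alamar Blue added for the final 2 h, fluorescence read at ex 530/em 590 nm. Inhibition taken from the day 4 minus day 0 fluorescence change, treated versus control. n = 4, mean ± SD.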

Assay [2] can be described thus: […] human SRA 01/04 cells assessed as inhibition of PMA-induced proMMP9 expression after 24 hrs by gelatin zymographic analysis. It counts as functional, cell-based.
A short description of assay [3]: Growth inhibition of human SRA 01/04 cells at 64 uM after 4 days by Alamar blue assay. The note with it: 96 h, read-out: GI. It counts as functional. The essentials: as §1
Assay [4] is filed under the species Homo sapiens. The assay can be described thus: Growth inhibition of human SRA 01/04 cells after 4 days by Alamar blue assay. It counts as functional. The gist of the method: as §1
(In general: The colour change of resazurin is a common sign of viable cells or microbes.)

The species entered for assay [5] is Homo sapiens. Description: Growth inhibition of human SRA 01/04 cells assessed as reduction in PCNA expression at 64 uM after 4 days by Western blot analysis. It counts as functional. The essentials: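 SRA01/04 cells plated at 2 × 10⁵ cells/dish, then harvested and lysed in RIPA buffer (pH 7.5 Tris–HCl, with orthovanadate, PMSF and protease inhibitors). 7 µg protein run on 12.5% SDS-PAGE and transferred to PVDF. Probed overnight at 4 °C with mouse anti-PCNA or anti-β-actin, then alkaline phosphatase secondary for 1 h at room temperature. Bands developed with BCIP/NBT.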
On the technique in general: Immunoblotting shows a protein as a band on a membrane.

Consider `COc1ccc(-c2cc(=O)c3c(O)c(OC)c(OC)c(OC)c3o2)cc1OC` [5-DEMETHYLNOBILETIN], for which the inhibition of growth at 32 µM in assay [1] amounted to 17.2%.

One may read the IC50 as the concentration at which inhibition is half-maximal. For `COc1c(OC)c(O)c2c(=O)cc(-c3ccccc3O)oc2c1OC`, the inhibition of growth at 32 µM in assay [1] stood at 30.7%. In addition, the IC50 in assay [2] was > 64 µM.

`COc1ccc(-c2cc(=O)c3c(OC)c(OC)c(OC)c(OC)c3o2)cc1` [TANGERETIN]: the inhibition of growth at 32 µM in assay [1] was determined as 75.9%.

In the case of `COc1c(OC)c(OC)c2c(=O)cc(-c3cccc(O)c3)oc2c1OC`, the inhibition of growth at 32 µM in assay [1] was found to be 18.3%.

Take `COc1cc(OC)cc(-c2cc(=O)c3c(OC)c(OC)c(OC)c(OC)c3o2)c1`: the inhibition of growth at 32 µM in assay [1] stood at 59.9%.

As to `COc1c(OC)c(OC)c2c(=O)cc(-c3ccc(O)cc3)oc2c1OC`, the inhibition of growth at 32 µM in assay [1] was found to be 32%.

Take `COc1c(OC)c(O)c2c(=O)cc(-c3ccc(O)cc3)oc2c1OC` [XANTHOMICROL]: the inhibition of growth at 32 µM in assay [1] was 42.3%.

For `COc1ccccc1-c1cc(=O)c2c(OC)c(OC)c(OC)c(OC)c2o1`, in assay [1], the inhibition of growth at 32 µM was found to be 23.3%.

For `COc1cccc(OC)c1-c1cc(=O)c2c(OC)c(OC)c(OC)c(OC)c2o1`, the inhibition of growth at 32 µM in assay [1] was 75.9%. In addition, in assay [2], the IC50 was > 64 µM.

Take `COc1cc(-c2cc(=O)c3c(O)c(OC)c(OC)c(OC)c3o2)ccc1O`: the inhibition of growth at 32 µM in assay [1] amounted to 64.1%.

For the molecule `COc1c(OC)c(OC)c2c(=O)cc(-c3cc(O)cc(O)c3)oc2c1OC`, the inhibition of growth at 32 µM in assay [1] was determined as 11.5%.

`COc1c(OC)c(OC)c2c(=O)cc(-c3ccccc3O)oc2c1OC`: in assay [1], the inhibition of growth at 32 µM turned out to be 4.2%.

As to `COc1c(OC)c(OC)c2c(=O)cc(-c3c(O)cccc3O)oc2c1OC`, the inhibition of growth at 32 µM in assay [1] is 5.1%. For the same molecule, the IC50 in assay [2] is 55 µM.

With `COc1ccc(-c2cc(=O)c3c(OC)c(OC)c(OC)c(OC)c3o2)cc1OC` [NOBILETIN], the inhibition of growth at 64 µM in assay [3] was 80%. Further, the “growth inhibition (GI)” value in the assay filed under Homo sapiens [4] is “Dose-dependent effect”. Moreover, the inhibition of growth at 32 µM in assay [1] was determined as 47.4%. For the same molecule, the “growth inhibition (GI)” value in the assay filed under Homo sapiens [5] is “Active”.

On to `COc1cc(-c2cc(=O)c3c(OC)c(OC)c(OC)c(OC)c3o2)ccc1O`, for which the inhibition of growth at 32 µM in assay [1] is 30.7%.

On to `COc1cccc(-c2cc(=O)c3c(OC)c(OC)c(OC)c(OC)c3o2)c1`, for which the inhibition of growth at 32 µM in assay [1] came out at 42%.

For the molecule `COc1c(OC)c(OC)c2c(=O)cc(-c3ccc(O)c(O)c3)oc2c1OC`, the inhibition of growth at 32 µM in assay [1] came out at 26.5%.
